Measurements pooled from the literature.
Lines come from different studies, so protocols differ.

| SMILES | test system | conditions | quantity | value |
| --- | --- | --- | --- | --- |
| C[C@]12CC[C@H](n3ccnc3)CC1=CC[C@@H]1[C@@H]2CC[C@]2(C)C(n3cnc4ccccc43)=CC[C@@H]12.Cl.Cl | male CD-1 mouse, plasma | oral, 10 mg/kg | AUC(0-t) | 32500 ng·h/mL |
| Cc1cc(C)nc(Nc2ncc(C(=O)NCCc3c(C)[nH]c4ccccc34)cn2)c1 | C57BL/6 mouse, plasma | intraperitoneal, 8.8 mg/kg | AUC(0-inf) | 1050 ng·h/mL |
| CCN(CC)CCCC[C@H](NC(=O)[C@H](CC(C)C)NC(=O)[C@H](C)NC(=O)[C@H](Cc1ccccc1)NC(=O)c1ccc(C(C)(C)C)cc1)C(=O)N[C@@H](CO)C(=O)OC | male Swiss mouse, blood | intravenous, 3 mg/kg | AUC(0-inf) | 1890 ng·h/mL |
| CN1CCCCC1Cn1cc(C(=O)c2cc([N+](=O)[O-])ccc2I)c2ccccc21 (racemic) | mouse, plasma | intravenous, 25 mg/kg | AUC | 5830 ng·h/mL |
| CCC[C@@](N)(CO)CCc1ccc(OCCCCCC(C)C)cc1 | mouse, plasma | oral, 50 mg/kg | AUC(0-t) | 5.02 µM·h |
| Cc1ncc2n1-c1ccc(Cl)cc1C(c1ccccc1F)=NC2 | mouse, plasma | intravenous, 0.3 mg/kg | AUC(0-inf) | 0.15 µM·h |
| CN[C@H](CC(C)C)C(=O)N[C@H]1C(=O)N[C@@H](CC(N)=O)C(=O)N[C@H]2C(=O)NC3C(=O)N[C@H](C(=O)N[C@H](C(=O)NCCC[N+](C)(C)C)c4cc(O)cc(O)c4-c4cc3ccc4O)[C@H](O)c3ccc(c(Cl)c3)Oc3cc2cc(c3OC2OC(CO)C(O)[C@H](O)[C@@H]2O[C@H]2CC(C)(NCc3ccc(-c4ccc(Cl)cc4)cc3)[C@H](O)[C@H](C)O2)Oc2ccc(cc2Cl)[C@H]1O (some centres unmarked) | mouse, plasma | intravenous, 50 mg/kg | AUC | 430000 ng·h/mL |
| NCC(=O)Nc1ccc(-n2nc(C(F)(F)F)cc2-c2ccc3c(ccc4ccccc43)c2)cc1 | mouse, plasma | oral, 80 mg/kg, single dose | AUC(0-inf) | 81800 ng·h/mL |
